Values after ≈ are worked out from the molar mass of the structure shown. Active and inactive are the calls of the source. The rule behind the calls is not given here.
Columns and labels:
DU-145 [1] = assay: Inhibition of cell survival in MIF dependent human DU145 cells at 100 uM after 24 hrs by MTT assay; type: functional; conditions: for inhibition at 100 µM: DU-145, 24 h
Method in brief: (§1)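 DU-145 (RPMI) or iPAH endothelial cells (MCDB131) grown 24 h with 10% FCS, washed, then exposed 24 h serum-free to 10, 50 or 100 µM compound. MTT 5 mg/mL added for 6 h, medium removed, DMSO added, absorbance read at 590 nm.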

[2] = target: T1, Macrophage migration inhibitory factor (Homo sapiens, UniProt P14174); assay: Inhibition of recombinant human MIF tautomerase activity using 4-HPP as substrate preincubated for 15 mins followed by substrate addition measured after 360 secs
T1 sequence (P14174 whole entry): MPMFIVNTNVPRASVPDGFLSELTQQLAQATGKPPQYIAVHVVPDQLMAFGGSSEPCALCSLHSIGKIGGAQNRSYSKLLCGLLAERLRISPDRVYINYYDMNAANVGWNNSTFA
Method in brief: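 Recombinant human MIF (100 nM) preincubated 15 min with 8 inhibitor concentrations, 0–10 µM; 4-HPP substrate, pre-equilibrated overnight at 4°C in 50 mM ammonium acetate, added in 0.435 M boric acid pH 6.6 at room temperature. Absorbance increase at 305 nm followed over 0–360 s; Ki determined; at least 3 independent replicates.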

Rattus norvegicus [3] = assay: Anti-hypertensive activity in MCT-induced pulmonary hypertension Wistar rat model at 30 mg/kg/day administered via oral gavage for 2 weeks starting from 2 weeks post MCT challenge; type: functional, organism-based
Method in brief: (§2)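 Young male Wistar rats (100 g) given single subcutaneous monocrotaline 60 mg/kg; from 2 weeks later, dosed daily by gavage for 2 weeks at 30 mg.kg.day-1 in 33% DMSO in propylene glycol:saline (68:32), or vehicle alone. Under isoflurane, jugular catheter advanced into pulmonary artery for pressure; cardiac output by thermodilution; RV hypertrophy as Fulton index.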

DU-145 [4] = assay: Induction of apoptosis in human DU145 cells assessed as late apoptotic cells at 100 uM by Annexin V-FITC-staining based FACS analysis (reference value: 2.34%); type: functional
[5] = Inhibition of cell survival in idiopathic pulmonary arterial hypertension patient derived primary pulmonary endothelial cells at 100 uM after 24 hrs by MTT assay; type: functional; conditions: Homo sapiens; method in brief: as §1
DU-145 [6] = assay: Induction of apoptosis in human DU145 cells assessed as necrotic cells at 100 uM by Annexin V-FITC-staining based FACS analysis (reference value: 0.22%); type: functional
Rattus norvegicus [7] = assay: Toxicity in MCT-induced pulmonary hypertension Wistar rat model assessed as change in heart rate at 30 mg/kg/day administered via oral gavage for 2 weeks starting from 2 weeks post MCT challenge; type: organism-based; conditions: in vivo, 336 h; method in brief: as §2
Rattus norvegicus [8] = assay: Cardiotoxicity in MCT-induced pulmonary hypertension Wistar rat model assessed as effect on collagen area fraction in left ventricle at 30 mg/kg/day administered via oral gavage for 2 weeks starting from 2 weeks post MCT challenge measured post last dose by picrosirius red staining based assay; type: toxicity, organism-based; conditions: in vivo, 336 h
Method in brief: (§3)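 Monocrotaline rat model as above (60 mg/kg s.c.; daily gavage 30 mg/kg/day for 2 weeks starting 2 weeks post-MCT, DMSO/propylene glycol/saline vehicle). Heart sections deparaffinized and stained with Picrosirius red for collagen; collagen area fraction scored in right and left ventricle myocardium against control rats.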

DU-145 [9] = assay: Antiproliferative activity against human DU145 cells by BrdU-incorporation based time-resolved fluorescence analysis
Rattus norvegicus [10] = assay: Anti-hypertensive activity in MCT-induced pulmonary hypertension Wistar rat model assessed as reduction in right ventricular hypertrophy at 30 mg/kg/day administered via oral gavage for 2 weeks starting from 2 weeks post MCT challenge measured post last dose; type: functional, organism-based; method in brief: as §2
DU-145 [11] = assay: Induction of apoptosis in human DU145 cells at 100 uM by TUNEL assay; type: functional, cell-based
Rattus norvegicus [12] = assay: Toxicity in MCT-induced pulmonary hypertension Wistar rat model assessed as change in body weight at 30 mg/kg/day administered via oral gavage for 2 weeks starting from 2 weeks post MCT challenge; type: organism-based; conditions: in vivo, 336 h; method in brief: as §2
[13] = target: T2, Macrophage migration inhibitory factor (Homo sapiens) (UniProt P14174); assay: Inhibition of recombinant human MIF-induced ERK phosphorylation in idiopathic pulmonary arterial hypertension patient derived primary pulmonary endothelial cells by Western blot analysis
T2 sequence (whole entry): T1 sequence (P14174 whole entry)
Method in brief: (§4)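 iPAH-derived pulmonary endothelial cells stimulated with 50 ng/mL recombinant MIF (endotoxin <0.07 EU/µg) with increasing antagonist doses; lysed and sonicated in RIPA with protease/phosphatase inhibitors, 30 µg protein immunoblotted for pAKT/AKT and pERK1/2/ERK.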

DU-145 [14] = assay: Induction of apoptosis in human DU145 cells assessed as viable cells at 100 uM by Annexin V-FITC-staining based FACS analysis (reference value: 94.9%); type: functional; conditions: read-out: Activity
[15] = target: T2, Macrophage migration inhibitory factor (Homo sapiens); assay: Inhibition of recombinant human MIF-induced AKT phosphorylation in idiopathic pulmonary arterial hypertension patient derived primary pulmonary endothelial cells by Western blot analysis; method in brief: as §4
Rattus norvegicus [16] = assay: Anti-hypertensive activity in MCT-induced pulmonary hypertension Wistar rat model assessed as reduction in mean pulmonary artery pressure at 30 mg/kg/day administered via oral gavage for 2 weeks starting from 2 weeks post MCT challenge measured post last dose; type: functional, organism-based; method in brief: as §2
Rattus norvegicus [17] = assay: Toxicity in MCT-induced pulmonary hypertension Wistar rat model assessed as change in systemic blood pressure at 30 mg/kg/day administered via oral gavage for 2 weeks starting from 2 weeks post MCT challenge; type: organism-based; conditions: in vivo, 336 h; method in brief: as §2
Rattus norvegicus [18] = assay: Cardiotoxicity in MCT-induced pulmonary hypertension Wistar rat model assessed as induction of cardiac fibrosis at 30 mg/kg/day administered via oral gavage for 2 weeks starting from 2 weeks post MCT challenge measured post last dose by picrosirius red staining based assay; type: toxicity, organism-based; conditions: in vivo, 336 h; method in brief: as §3
DU-145 [19] = assay: Inhibition of cell survival in MIF dependent human DU145 cells after 24 hrs by MTT assay; type: functional, cell-based; conditions: DU-145, 24 h; method in brief: as §1
[20] = Aqueous solubility in pH 7.4 PBS buffer at […] after 24 hrs; type: physicochemical
Rattus norvegicus [21] = assay: Cardioprotective activity in MCT-induced pulmonary hypertension Wistar rat model assessed as reversal of increased collagen fibers in endomysium at 30 mg/kg/day administered via oral gavage for 2 weeks starting from 2 weeks post MCT challenge measured post last dose by picrosirius red staining-based assay; type: functional, organism-based; method in brief: as §3
DU-145 [22] = assay: Induction of apoptosis in human DU145 cells assessed as early apoptotic cells at 100 uM by Annexin V-FITC-staining based FACS analysis (reference value: 2.5%); type: functional
DU-145 [23] = assay: Induction of apoptosis in human DU145 cells assessed as increase in caspase 3/7 activity after 24 hrs by fluorescence based assay; type: functional, cell-based
Method in brief: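 DU-145 cells exposed to increasing doses for 24 h; caspase-3/7 activity measured by fluorogenic Apo-ONE read-out.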

Q: With Cc1ccc2oc(=S)n(Cc3cccc(F)c3)c2c1 as the compound, how does the inhibition at 100 µM (DU-145 [1]) read?
A: 46%

Q: Which inhibition at 100 µM (DU-145 [1]) does the source give for Cc1ccc2oc(=S)n(Cc3ccccc3F)c2c1 here?
A: 28%

Q: With COc1ccc(Cn2c(=S)oc3ccc(C)cc32)cc1 as the compound, how does the inhibition at 100 µM (DU-145 [1]) read?
A: 36%

Q: For Cc1ccc2oc(=S)n(Cc3ccc(F)c(O)c3)c2c1, which Ki [2] is on record?
A: 2000 to 5000 nM

Q: What about the inhibition at 100 µM (DU-145 [1]) of the same compound?
A: 31%

Q: Which Ki [2] does the source give for Cc1ccc2oc(=S)n(Cc3ccccc3)c2c1 here?
A: 1000 to 3000 nM

Q: What about the inhibition at 100 µM (DU-145 [1]) of the same compound?
A: 36%

Q: Which inhibition (DU-145 [1]) does the source give for CC(C)(C)c1ccc2oc(=S)n(Cc3ccccc3)c2c1 here?
A: inactive

Q: With CC(C)c1ccc2oc(=S)n(Cc3ccccc3)c2c1 as the compound, how does the Ki [2] read?
A: 1000 to 3000 nM

Q: What about the inhibition (DU-145 [1]) of the same compound?
A: inactive

Q: Which inhibition (DU-145 [1]) does the source give for Cc1cccc2oc(=S)n(Cc3ccccc3)c12 here?
A: inactive

Q: For S=c1oc2ccccc2n1Cc1ccccc1, which inhibition (DU-145 [1]) is on record?
A: inactive

Q: With COC(=O)CC1CC(c2ccc(O)cc2)=NO1 (configuration not stated) as the compound, how does the inhibition at 100 µM (DU-145 [1]) read?
A: 8%

Q: With Fc1ccc2oc(=S)n(Cc3ccccc3)c2c1 as the compound, how does the inhibition at 100 µM (DU-145 [1]) read?
A: 31%

Q: With O=c1oc2ccc(C(F)(F)F)cc2n1Cc1ccc(F)c(O)c1 as the compound, how does the inhibition (DU-145 [1]) read?
A: inactive

Q: For Cc1ccc2oc(=S)n(Cc3cccc(O)c3)c2c1, which Ki [2] is on record?
A: 100 to 600 nM

Q: What about the inhibition at 100 µM (DU-145 [1]) of the same compound?
A: 46%

Q: For Cc1ccc2c(c1)oc(=S)n2Cc1ccccc1, which inhibition at 100 µM (DU-145 [1]) is on record?
A: 24%

Q: With Cc1ccc(Cn2c(=S)oc3ccc(C)cc32)cc1 as the compound, how does the inhibition (DU-145 [1]) read?
A: inactive

Q: For Cc1ccc2oc(=S)n(Cc3ccccc3Cl)c2c1, which inhibition (DU-145 [1]) is on record?
A: inactive

Q: For Cc1ccc2oc(=S)n(Cc3ccc(F)cc3)c2c1, which inhibition at 100 µM (DU-145 [1]) is on record?
A: 25%

Q: Which inhibition at 100 µM (DU-145 [1]) does the source give for Cc1cccc(Cn2c(=S)oc3ccc(C)cc32)c1 here?
A: 32%

Q: For COc1cccc(Cn2c(=S)oc3ccc(C)cc32)c1, which inhibition at 100 µM (DU-145 [1]) is on record?
A: 47%

Q: Which inhibition (DU-145 [1]) does the source give for Cc1ccc2oc(=S)n(Cc3ccccc3O)c2c1 here?
A: inactive

Q: With Cc1ccc2oc(=O)n(Cc3ccccc3)c2c1 as the compound, how does the inhibition (DU-145 [1]) read?
A: inactive

Q: For Cc1ccc2oc(=S)n(Cc3ccccc3[N+](=O)[O-])c2c1, which inhibition at 100 µM (DU-145 [1]) is on record?
A: 14%

Q: For Cc1ccc2oc(=S)n(Cc3ccc(Cl)cc3)c2c1, which inhibition at 100 µM (DU-145 [1]) is on record?
A: 22%

Q: For Cc1ccc2oc(=S)n(Cc3ccc([N+](=O)[O-])cc3)c2c1, which inhibition at 100 µM (DU-145 [1]) is on record?
A: 13%

Q: For S=c1oc2ccc(Cl)cc2n1Cc1ccccc1, which inhibition at 100 µM (DU-145 [1]) is on record?
A: 34%

Q: With Oc1cc(Cn2c(=S)oc3ccc(C(F)(F)F)cc32)ccc1F as the compound, how does the Activity (Rattus norvegicus [3]) read?
A: Active

Q: What about the Activity (DU-145 [4]) of the same compound?
A: 14.5%

Q: What about the inhibition at 100 µM [5] of the same compound?
A: 70%

Q: What about the Ki [2] of the same compound?
A: 300 to 1000 nM

Q: And the Activity (DU-145 [6])?
A: 20.8%

Q: And the Activity (Rattus norvegicus [7])?
A: Non-Toxic

Q: And the Activity (Rattus norvegicus [8])?
A: Non-Toxic

Q: And the Activity (DU-145 [9])?
A: Dose-dependent effect

Q: What about the Activity (Rattus norvegicus [10]) of the same compound?
A: Active

Q: And the Activity (DU-145 [11])?
A: Active

Q: What about the Activity (Rattus norvegicus [12]) of the same compound?
A: Non-Toxic

Q: And the inhibition [13]?
A: Dose-dependent effect

Q: What about the viability at 100 µM (DU-145 [14]) of the same compound?
A: 47.9%

Q: What about the inhibition [15] of the same compound?
A: Dose-dependent effect

Q: What about the Activity (Rattus norvegicus [16]) of the same compound?
A: Active

Q: And the Activity (Rattus norvegicus [17])?
A: Non-Toxic

Q: What about the Activity (Rattus norvegicus [18]) of the same compound?
A: Non-Toxic

Q: What about the EC50 (DU-145 [19]) of the same compound?
A: 60500 nM

Q: And the solubility at 24 h [20]?
A: 3 to 4 µM (≈ 1.03 to 1.37 µg/mL)

Q: What about the Activity (Rattus norvegicus [21]) of the same compound?
A: Active

Q: And the Activity (DU-145 [22])?
A: 16.7%

Q: What about the inhibition at 100 µM (DU-145 [1]) of the same compound?
A: 84%

Q: What about the Activity (DU-145 [23]) of the same compound?
A: Dose-dependent effect

Q: With Cc1ccc2oc(=S)n(Cc3cccc([N+](=O)[O-])c3)c2c1 as the compound, how does the inhibition at 100 µM (DU-145 [1]) read?
A: 24%

Q: With COc1ccccc1Cn1c(=S)oc2ccc(C)cc21 as the compound, how does the inhibition at 100 µM (DU-145 [1]) read?
A: 29%

Q: Which inhibition at 100 µM (DU-145 [1]) does the source give for COc1ccc2oc(=S)n(Cc3cccc(O)c3)c2c1 here?
A: 16%

Q: With FC(F)(F)c1ccc2oc(=S)n(Cc3ccccc3)c2c1 as the compound, how does the inhibition at 100 µM (DU-145 [1]) read?
A: 48%

Q: For Cc1ccc2oc(=S)n(Cc3ccccc3C)c2c1, which inhibition (DU-145 [1]) is on record?
A: inactive
